Experimental data published in ChEMBL document CHEMBL5055620, “Design, Synthesis, and Structural Characterization of Lysine Covalent BH3 Peptides Targeting Mcl-1” (J Med Chem, 2021).
Activity calls are given as the source filed them. The rule behind the calls is not given here. Non-standard residues stand in square brackets, D forms with d. Residues, ends and D or L forms follow the SMILES beside them. ξ: configuration not given here. *: point of attachment. Benzoyl(2-OMe,5-SO2F) = COc1ccc(S(=O)(=O)F)cc1C(=O)*; Benzoyl(3-SO2F) = O=C(c1cccc(S(=O)(=O)F)c1)*; Benzoyl(4-SO2F) = O=C(c1ccc(S(=O)(=O)F)cc1)*; X1 = Cc1ccc(S(=O)(=O)F)cc1C(=O)*; hSer = N[C@@H](CCO)C(=O)O; Nle = CCCC[C@H](N)C(=O)O; Dap = NC[C@H](N)C(=O)O; ξAbu = CCC(N)C(=O)O

Tests used:
[1] = molecular target: T1, Induced myeloid leukemia cell differentiation protein Mcl-1 (Homo sapiens, UniProt Q07820); experiment: Binding affinity to human Mcl-1 assessed as covalent adduct formation by measuring band shift at 100 uM measured after 2 hrs by SDS-PAGE analysis
T1 sequence (Q07820 whole entry, the tested form may be a part): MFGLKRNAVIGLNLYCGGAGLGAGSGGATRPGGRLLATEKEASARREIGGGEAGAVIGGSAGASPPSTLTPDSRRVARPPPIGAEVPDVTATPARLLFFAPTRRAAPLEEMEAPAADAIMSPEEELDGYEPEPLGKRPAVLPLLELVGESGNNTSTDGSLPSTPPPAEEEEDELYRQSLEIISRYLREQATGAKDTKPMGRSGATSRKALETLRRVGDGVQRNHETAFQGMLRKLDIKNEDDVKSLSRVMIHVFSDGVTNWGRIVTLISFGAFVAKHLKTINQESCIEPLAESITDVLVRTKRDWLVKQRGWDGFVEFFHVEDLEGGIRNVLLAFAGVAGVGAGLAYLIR
Method in brief: (§1)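 Protein (hMcl-1 His-tagged construct, or His-tagged hBfl-1 residues 1–149) at 10 μM was incubated with or without agent at 100 μM for 2 h at room temperature in 25 mM TRIS pH 7.5, 150 mM NaCl, 1 mM DTT. Samples were run on 12% Bis-Tris SDS-PAGE with MOPS running buffer and Coomassie-type stained.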

[2] = molecular target: T2, Bcl-2-related protein A1 (Homo sapiens, UniProt Q16548); experiment: Inhibition of human Bfl-1 (1 to 149 residues) expressed in Rosetta-gami (DE3) using biotinylated-BH3 peptide as substrate measured after 2 hrs by DELFIA displacement assay
T2 sequence (Q16548 whole entry): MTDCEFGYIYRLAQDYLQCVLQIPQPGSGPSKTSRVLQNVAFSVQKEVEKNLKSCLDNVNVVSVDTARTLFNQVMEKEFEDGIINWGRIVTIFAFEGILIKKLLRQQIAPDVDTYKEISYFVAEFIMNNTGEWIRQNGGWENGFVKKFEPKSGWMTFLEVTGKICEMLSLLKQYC

[3] = molecular target: T3, Bcl-2-related protein A1 (Homo sapiens) (UniProt Q16548); experiment: Binding affinity to human Bfl-1 assessed as covalent adduct formation by measuring band shift at 100 uM measured after 2 hrs by SDS-PAGE analysis; method in brief: as §1
T3 sequence (whole entry): T2 sequence (Q16548 whole entry)

[4] = molecular target: T1, Induced myeloid leukemia cell differentiation protein Mcl-1; experiment: Degradation of human Mcl-1 in A549 cells assessed as decrease in Mcl-1 protein levels with DMSO for 1 hr by spiking cell lysate assay; type: cell-based
Method in brief: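 A549 cells (Ham's F-12/GlutaMAX, 10% FBS, PenStrep, 0.5 μg/mL puromycin) were lysed 20 min on ice in Tris pH 7.4/Triton/deoxycholate/SDS/IGEPAL/EDTA buffer with protease and phosphatase inhibitors, then centrifuged. Protein-quantified supernatants were incubated 1 h at 37 °C with DMSO or 100 μM agent. Immunoblot used PVDF, anti-Mcl-1 and anti-β-tubulin (4 °C overnight), and ECL.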

[5] = test system: A549; experiment: Induction of decrease in human Mcl-1 level in A549 cells measured up to 100 uM in presence of carfilzomib treated for 2 hrs by Western blot analysis; type: functional, cell-based
Method in brief: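 A549 cells were treated 2 h with DMSO, 50 or 100 μM agent, with or without 30 min pre-treatment with 1 μM carfilzomib. Lysates were immunoblotted for Mcl-1 and β-tubulin. Densitometry gave Mcl-1 relative to β-tubulin from two independent experiments. Significance was by one-way ANOVA with Dunnett post-test.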

[6] = molecular target: T1, Induced myeloid leukemia cell differentiation protein Mcl-1; experiment: Inhibition of human Mcl-1 assessed as inhibition constant by DELFIA displacement assay
Method in brief: (§2)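 His-tagged hMcl-1 (16 nM) and Eu-N1 anti-6xHis antibody (22.2 ng/well) were pre-bound for 2 h to streptavidin wells coated with biotinylated BIM BH3 peptide (600 ng/mL). Test peptide was then added for 0–40 min at RT, followed by washing, enhancement solution and time-resolved fluorescence at ex 340/em 615 nm. kobs was taken from the slope of % inhibition versus time. Ki and kinact came from a hyperbolic fit of kobs against concentration.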

[7] = molecular target: T1, Induced myeloid leukemia cell differentiation protein Mcl-1; experiment: Binding affinity to human Mcl-1 in human A549 cells assessed as denaturation thermal shift at 100 uM by cellular thermal shift assay; type: cell-based
Method in brief: (§3)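 Cellular thermal shift: one million A549 cells were plated overnight and treated 1 h with 1% DMSO or 100 μM agent. Cells were harvested, protease inhibitors added, and heated 3 min at various temperatures. After lysis, the supernatant was analysed by western blot for Mcl-1.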

[8] = molecular target: T1, Induced myeloid leukemia cell differentiation protein Mcl-1; experiment: Inhibition of human Mcl-1 assessed as Kinact by DELFIA displacement assay; method in brief: as §2
[9] = Stability of the compound in pH 7.4 buffer assessed as intact compound after 3.5 hrs by one-dimensional 1H-NMR analysis; type: physicochemical; conditions: read-out: Stability
[10] = Stability of the compound in pH 7.4 buffer assessed as half life by one-dimensional 1H-NMR analysis; type: physicochemical
[11] = molecular target: T1, Induced myeloid leukemia cell differentiation protein Mcl-1; experiment: Binding affinity to human Mcl-1 assessed as covalent adduct formation by measuring increase in molecular weight at 100 uM by mass spectrometry analysis
[12] = test system: A549; experiment: Prevention of thermal denaturation of proteins in human A549 cells assessed as rescue of protein level at 100 uM by Western blotting analysis; type: functional, cell-based; method in brief: as §3
[13] = molecular target: T1, Induced myeloid leukemia cell differentiation protein Mcl-1; experiment: Inhibition of human Mcl-1 (172 to 323 residues) expressed in Escherichia coli BL21 using biotinylated-BH3 peptide as substrate measured after 2 hrs by DELFIA displacement assay

CC[C@H](C)[C@H](NC(=O)[C@H](CCCNC(=N)N)NC(=O)[C@H](CCCNC(=N)N)NC(=O)[C@H](CC(C)C)NC(=O)[C@H](CCC(N)=O)NC(=O)[C@H](CCC(=O)O)NC(=O)[C@H](C)NC(=O)[C@@H](NC(=O)[C@H](CNC(=O)c1cc(S(=O)(=O)F)ccc1OC)NC(C)=O)[C@@H](C)CC)C(=O)NCC(=O)N[C@@H](CC(=O)O)C(=O)N[C@@H](CCCNC(=N)N)C(=O)N[C@@H](Cc1ccccc1)C(N)=O (Ac-[Dap](Benzoyl(2-OMe,5-SO2F))IAEQLRRIGDRF-NH2)
Activity [1]: Active | IC50 [2]: > 250 nM | Activity [3]: inactive | Activity [4]: inactive | Activity [5]: Active | Ki [6]: 17 nM | Activity [7]: inactive | Kinact [8]: 0.943 min⁻¹ | remaining at 3.5 h [9]: 100% | half-life [10]: > 3.5 h | Activity [11]: Active | Activity [12]: inactive | IC50 [13]: 23.6 nM

CC[C@H](C)[C@H](NC(=O)[C@H](CCCNC(=N)N)NC(=O)[C@H](CCCNC(=N)N)NC(=O)[C@H](CC(C)C)NC(=O)[C@H](CCC(N)=O)NC(=O)[C@H](CCC(=O)O)NC(=O)[C@H](C)NC(=O)[C@@H](NC(=O)[C@H](CNC(=O)c1cccc(S(=O)(=O)F)c1)NC(C)=O)[C@@H](C)CC)C(=O)NCC(=O)N[C@@H](CC(=O)O)C(=O)N[C@@H](CCCNC(=N)N)C(=O)N[C@@H](Cc1ccccc1)C(N)=O (Ac-[Dap](Benzoyl(3-SO2F))IAEQLRRIGDRF-NH2)
IC50 [2]: > 400 nM | IC50 [13]: 23 nM

CC[C@H](C)[C@H](NC(=O)[C@H](CCCNC(=N)N)NC(=O)[C@H](CCCNC(=N)N)NC(=O)[C@H](CC(C)C)NC(=O)[C@H](CCC(N)=O)NC(=O)[C@H](CCC(=O)O)NC(=O)[C@H](C)NC(=O)[C@@H](NC(=O)[C@H](CNC(=O)c1ccc(S(=O)(=O)F)cc1)NC(C)=O)[C@@H](C)CC)C(=O)NCC(=O)N[C@@H](CC(=O)O)C(=O)N[C@@H](CCCNC(=N)N)C(=O)N[C@@H](Cc1ccccc1)C(N)=O (Ac-[Dap](Benzoyl(4-SO2F))IAEQLRRIGDRF-NH2)
IC50 [2]: > 5000 nM | IC50 [13]: 94 nM

CC[C@H](C)[C@H](NC(=O)[C@H](CCCNC(=N)N)NC(=O)[C@H](CCCNC(=N)N)NC(=O)[C@H](CC(C)C)NC(=O)[C@H](CCC(N)=O)NC(=O)[C@H](CCC(=O)O)NC(=O)[C@H](C)NC(=O)[C@@H](NC(=O)[C@H](CNC(=O)c1cc(S(=O)(=O)F)ccc1C)NC(C)=O)[C@@H](C)CC)C(=O)NCC(=O)N[C@@H](CC(=O)O)C(=O)N[C@@H](CCCNC(=N)N)C(=O)N[C@@H](Cc1ccccc1)C(N)=O (Ac-[Dap](X1)IAEQLRRIGDRF-NH2)
Activity [1]: Active | IC50 [2]: > 1000 nM | Activity [3]: inactive | Ki [6]: 37 nM | Kinact [8]: 1.16 min⁻¹ | remaining at 3.5 h [9]: > 80% | half-life [10]: > 3.5 h | Activity [11]: Active | Activity [12]: inactive | IC50 [13]: 19.1 nM

CCCC[C@H](NC(=O)[C@H](C)NC(=O)[C@H](CC(=O)O)NC(=O)CNC(=O)[C@@H](NC(=O)[C@H](CCCNC(=N)N)NC(=O)[C@H](CCCNC(=N)N)NC(=O)[C@H](CC(C)C)NC(=O)[C@H](C)NC(=O)[C@H](CCC(N)=O)NC(=O)[C@H](C)NC(=O)[C@@H](NC(=O)[C@H](C)N)[C@@H](C)CC)[C@@H](C)CC)C(=O)O (H-AIAQALRRIGDA[Nle]-OH)
IC50 [13]: 1600 nM

CCC(NC(=O)[C@H](CCC(N)=O)NC(=O)[C@H](C)NC(=O)[C@@H](NC(=O)[C@H](C)N)[C@@H](C)CC)C(=O)N[C@@H](CC(C)C)C(=O)N[C@@H](CCCNC(=N)N)C(=O)N[C@@H](CCCNC(=N)N)C(=O)N[C@H](C(=O)NCC(=O)N[C@@H](CC(=O)O)C(=O)N[C@@H](C)C(=O)N[C@@H](Cc1ccccc1)C(=O)O)[C@@H](C)CC (stereo partly specified) (H-AIAQ[ξAbu]LRRIGDAF-OH)
IC50 [13]: 1300 nM

CC[C@H](C)[C@H](NC(=O)[C@H](CCCNC(=N)N)NC(=O)[C@H](CCCNC(=N)N)NC(=O)[C@H](CC(C)C)NC(=O)[C@H](CCO)NC(=O)[C@H](CCC(N)=O)NC(=O)[C@H](C)NC(=O)[C@H](CC(C)C)NC(=O)[C@H](C)N)C(=O)NCC(=O)N[C@@H](CC(=O)O)C(=O)N[C@@H](C)C(=O)N[C@@H](Cc1ccccc1)C(=O)O (H-ALAQ[hSer]LRRIGDAF-OH)
IC50 [13]: 3000 nM

Ac-AIAEALRRIGDAF-NH2
IC50 [13]: 261 nM

H-AIAEQLRRIGDAF-NH2
IC50 [13]: 313 nM

H-AIAQALRRIGDAF-OH
IC50 [13]: 2200 nM

H-AIAQALRRIGDAL-OH
IC50 [13]: 1200 nM

H-AIAQALRRIGDAY-OH
IC50 [13]: > 3600 nM

H-ALAQALREIGDAR-OH
IC50 [13]: > 10000 nM
